High-throughput results from PubChem BioAssay.
Hits are enriched below; roughly 4.7% of the tested compounds scored in any of these assays.
HTR2A ag – activates the mouse 5-HT2A serotonin receptor | CHO-K1 mHTR2A beta-arrestin complementation, luminescence; percent of 30 µM serotonin response | activation, % at 7.6 µM | 360,000 compounds, 0.66% hits | AID 624169;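 active means activation above a run cutoff, the mean activation of all tested compounds plus 3 SD, cut at about 14% in these data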;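 further: 0% = plate median of compound wells and 100% = 30 µM serotonin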
Target sequence (P35363 whole entry, looked up): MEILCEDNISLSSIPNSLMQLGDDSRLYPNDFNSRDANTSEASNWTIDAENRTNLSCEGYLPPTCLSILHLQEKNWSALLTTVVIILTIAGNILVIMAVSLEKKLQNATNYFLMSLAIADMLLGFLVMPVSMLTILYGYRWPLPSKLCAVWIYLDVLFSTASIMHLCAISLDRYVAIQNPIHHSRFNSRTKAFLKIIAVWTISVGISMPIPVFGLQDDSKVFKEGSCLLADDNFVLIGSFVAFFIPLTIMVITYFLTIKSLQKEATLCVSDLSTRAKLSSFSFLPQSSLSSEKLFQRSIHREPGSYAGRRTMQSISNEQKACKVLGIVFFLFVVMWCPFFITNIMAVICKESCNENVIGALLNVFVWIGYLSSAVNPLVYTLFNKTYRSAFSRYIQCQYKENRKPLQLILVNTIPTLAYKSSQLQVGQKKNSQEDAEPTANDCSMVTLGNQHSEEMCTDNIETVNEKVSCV
FXN GAA850 act – frataxin GAA850 promoter activation; HEK293 lucGAA850 FXN promoter luciferase reporter, 24 h; percent of 10 µM SAHA response; 360,000 compounds, 0.56% hits; activation, % at 6 µM;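 active means activation above the average of all compounds screened plus 3 SD, cutoff fixed separately per campaign, cut at about 7.5% in these data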;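 further: 0% = DMSO wells and 100% = 10 µM SAHA wells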
MC4R antag cAMP – human MC4R antagonism in cAMP assay | inhibition, % at 6.5 µM | AID 540295 | 360,000 compounds, 0.48% hits | P32245 | MC4R-expressing cells, MTII-stimulated cAMP, LANCE TR-FRET;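 active means inhibition above its plate's cutoff, the mean of tested wells on that plate plus 3 SD, cut at about 29% in these data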;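 further: 0% = Melanotan II alone and 100% = Melanotan II plus saturating MCL0020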
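Assay system: U2OS-MC4R stable cell line; Also added: Melanotan II; Technique: Eu-cAMP/anti-cAMP TR-FRET, emission 671 nm; Times: 30-min compound, 1-h challenge, 1-h detection, room temperature.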
MC4R ag barr – activates human MC4R beta-arrestin recruitment | P32245 | U2OS MC4R beta-arrestin complementation, luminescence; percent of melanotan II response, DMSO zero | activation, % at 8.9 µM | 360,000 compounds, 0.98% hits | AID 540308;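 active means activation above a per-plate cutoff, the mean activation of sample wells on that plate plus 3 SD, cut at about 8% in these data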
AHR activator – activators of human aryl hydrocarbon receptor; activation, % at 5 µM; AID 2796; AHR-responsive luciferase reporter cells, luminescence; 320,000 compounds, 2.5% hits; in the data active means activation above about 47%;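 further: 0% = vehicle wells and 100% = reference agonist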
Starred values were filed as active, the others as inactive; / = not tested or not shown.

SMILES	HTR2A ag	FXN GAA850 act	MC4R antag cAMP	MC4R ag barr	AHR activator
Cc1c(Cl)cccc1NC(=O)C1CC2CCC1C2 (centres undefined)	2.1	1.7	5.9	-0.6	0.8
CC(=O)Nc1ccc(OC(=O)c2ccc(Br)c([N+](=O)[O-])c2)cc1	-1.1	0.0	15.6	-0.4	-0.3
CN1C(=O)Cc2cc(S(=O)(=O)N3CCN(c4ccc(Cl)cc4)CC3)ccc21	14.6*	0.0	2.9	2.0	-1.6
CCOC(=O)c1sc(N(Cc2ccccc2)C(=O)COC(=O)c2ccccc2O)nc1C	-0.1	3.5	-3.6	-1.1	16.3
Cc1ccc(NC(=O)c2nnn(CC(=O)Nc3ccccc3)c2N)cc1C	2.3	0.1	-6.8	3.0	48.0*
CCOc1ccccc1NC(=O)CSc1c(C)n[nH]c1C	-6.5	-0.6	-2.7	-0.9	5.4
Cc1oc(-c2cccs2)cc1C(=O)N1CCCC(C)(C(=O)O)C1 (centres undefined)	1.8	-2.2	1.9	5.5	/
Cn1c(=O)c2cc(NC(=O)Nc3ccccc3)ccc2n1Cc1ccccc1	-9.6	0.4	-8.7	-0.7	/
COc1ccc(-c2nc3c4ccccc4[nH]c(=O)n3n2)cc1	2.3	-0.2	-4.1	-3.1	111.7*
COc1cccc(C(=O)Nc2ccc(C3CC3(Cl)Cl)cc2)c1 (centres undefined)	-8.0	6.6	2.1	-2.4	73.2*
COc1ccccc1Nc1nc(-c2ccccc2O)nc2ccccc12	-3.6	2.0	4.0	-1.9	20.5
CCN(CC)S(=O)(=O)c1ccc(OC)c(NC(=O)C(Cc2ccccc2)N2C(=O)c3ccccc3C2=O)c1 (centres undefined)	/	/	/	/	5.0
Cc1ccc(NC(=O)c2ccc(Cl)c(S(=O)(=O)NCC3CCCO3)c2)c(O)c1 (centres undefined)	8.2	2.9	-6.1	-0.6	62.0*
CC1=C(C(=O)N(C)C)CC(CC(=O)NCc2ccco2)C(=O)N1Cc1ccccc1 (centres undefined)	1.9	1.0	-0.1	1.6	/
CC(C)(C)c1ccc(NC(=O)COC(=O)C2=COCCO2)cc1	4.4	0.5	3.2	-0.9	1.0
COc1ccc(-c2cn3cccnc3n2)cc1NC(=O)C(C)C	4.5	1.3	2.7	-0.4	49.4*
CC(=O)Nc1cc2nn(-c3ccccc3)nc2cc1Cl	0.1	5.2	-4.8	-1.8	56.7*
O=c1[nH]c2cc3c(cc2cc1CN(CCCO)Cc1nnnn1Cc1ccc(F)cc1)OCO3	-8.2	2.1	3.8	0.5	54.4*
CCCCn1c(-c2ccco2)nc2oc3ccccc3c(=O)c2c1=O	0.0	-0.5	16.5	0.7	5.5
Cc1ccc(NC(=O)C2Oc3ccccc3OC2C)cc1 (centres undefined)	-5.0	3.3	-0.3	-1.2	50.7*
COc1ccc(N(CCN2C(=O)c3ccccc3C2=O)C(=O)c2cccc([N+](=O)[O-])c2)cc1	-3.2	3.1	15.4	-2.2	1.7
Cc1ccc(NC(=O)C2COc3ccccc3O2)cc1 (centres undefined)	1.3	2.8	3.0	-1.1	6.7
Cc1ccc(NCC(=O)N/N=C/c2cccc(Br)c2)cc1	-8.6	0.4	-3.6	0.6	69.8*
Cc1cccc(NC(=O)c2c(O)c3ccccc3n(C)c2=O)c1	-2.1	5.0	-5.3	-1.4	40.0
COc1ccc(S(=O)(=O)Nc2ccccc2N2CCOCC2)cc1OC	1.0	1.9	8.0	1.1	-0.1
SMILES	HTR2A ag	FXN GAA850 act	MC4R antag cAMP	MC4R ag barr	AHR activator
COC(=O)c1cccc(Nc2ncnc3ccc(C)cc23)c1	4.3	-2.9	-5.2	-1.6	12.9
COc1cc(OC)cc(C(=O)N(CCCN2C(=O)c3cccc4cccc(c34)C2=O)c2cccc(OC)c2)c1	3.7	-4.5	4.5	-0.4	103.3*
Cc1onc(-c2ccccc2Cl)c1C(=O)OCC(=O)Nc1ccc2c(c1)OCO2	3.2	1.3	2.1	-0.8	55.8*
CCn1c(=S)sc2c(=O)n(CC(=O)Nc3ccc(Cl)cc3)c(C)nc21	0.5	-1.1	25.3	8.6*	8.2
CC(=O)Nc1cccc(C)c1	-0.5	1.1	5.1	0.4	0.1
Cc1ccc(NC(=O)C2=CC(c3cccs3)=NS(=O)(=O)N2C)cc1	-10.2	-2.3	11.2	0.9	64.3*
O=[N+]([O-])c1cc(F)cc(F)c1Nc1cc(F)cc(F)c1	7.2	-0.3	0.4	-0.1	/
Cc1ccc(NC(=O)Cn2nnc(C(=O)NCc3ccccc3)c2N)cc1C	-1.9	-2.6	-2.2	1.8	-1.4
COc1ccc(CN2CCC(Oc3ccc(C(=O)N4CCCC4)cc3)CC2)c(F)c1	-1.2	2.5	3.1	-3.0	5.5
COc1c2occc2c(OC(C)=O)c2c(=O)cc(C)oc12	-1.0	-0.1	0.4	-0.8	54.0*
O/N=C(\c1ccc(Cl)cc1)c1ncc(C(F)(F)F)cc1Cl	2.1	-3.8	10.7	6.5	79.0*
O=C(NNc1ncnc2ccccc12)c1cccc(Cl)c1	0.1	5.0	0.1	-1.2	20.0
COc1cc(NC(=O)c2c(OC)cccc2OC)ccc1NC(=O)c1cc2ccccc2o1	1.2	3.9	6.2	0.2	71.8*
Cc1ccc(C2=N/C(=C\N3CCCCC3)C(=O)O2)cc1	2.4	5.1	-10.2	0.5	-1.1
Cc1c(N2CCCCC2)[nH]c2ccccc12	5.7	-0.9	11.6	-0.4	/
Cn1cc(/C=N/NC(=O)COc2ccccc2[N+](=O)[O-])c2ccccc21	-4.6	-0.2	-23.3	-2.2	58.4*
CCCOc1ccc(NC(=O)CC2C(=O)Nc3ccccc3N2CC(=O)N2CCCC2)cc1 (centres undefined)	2.8	0.0	-0.8	-2.1	4.9
COc1ccc(-c2ccc(/C=C(\NC(=O)c3ccccc3)C(=O)N3CCOCC3)o2)cc1	0.8	-0.3	-3.7	-1.7	76.9*
O=C(CSc1ccc2nnc(-c3ccccn3)n2n1)Nc1ccc2c(c1)OCO2	-6.1	1.1	-2.5	-1.0	53.0*
COc1ccc(C(=O)CCN2CCCC(C)C2)cc1 (centres undefined)	-1.4	1.3	26.2	-3.2	2.4
Cc1oc(-c2ccc(C(F)(F)F)cc2)nc1CN(Cc1ccccn1)C[C@@H]1CCC(=O)N1	-4.6	3.3	0.3	-0.4	75.2*
COc1ccc(COc2ccsc2C(=O)Nc2ccc(Cl)cc2)cc1	-1.4	1.4	-7.0	8.7*	8.9
O=C(c1cc2ccccc2o1)N1CCN(Cc2ccc3c(c2)OCO3)CC1	-7.3	-0.7	5.7	2.5	-4.6
CN(C)c1ccc(NC(=S)c2ccc3ccccc3n2)cc1	-0.6	0.6	-6.0	-2.6	48.2*
CCOC(=O)c1c(C)[nH]c(C(=O)COC(=O)c2oc3ccccc3c2C)c1C	-1.6	-0.1	-2.6	8.3*	3.1
O=c1oc2cc(OCc3ccc(F)cc3F)ccc2cc1-c1ccc2ccccc2n1	/	/	/	/	97.4*
CCOC(=O)n1c2ccccc2c(=O)n1CCO	1.2	/	/	/	/
